In brackets after ≈: the same amount, converted by molar mass. Some results are limits rather than exact numbers.

For series [1], the system named is Human immunodeficiency virus 1. Kind of series: Inhibition of HIV1 Rev nuclear export in Saccharomyces pombe expressing GST-NLS-GFP-RevNES fused protein assessed as cellular distribution after 3 hrs by fluorescence microscopy. In short, it runs like this:
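Fission yeast colony grown 24 h at 37 °C in thiamine-free MM medium to induce the GST-NLS-GFP-RevNES fusion. Cells then exposed to samples in medium with 1% DMSO for 3 h at 37 °C. Fusion-protein distribution checked by fluorescence microscopy to give MIC values.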

Series [2] in a line: Inhibition of HIV1 HA-tagged Rev nuclear export expressed in human HeLa cells assessed as cellular localization after 12 hrs by FITC-labelled indirect fluorescence microscopy. The format is cell-based. Particulars: Human immunodeficiency virus 1, HeLa. In short, it runs like this:
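HeLa cells (1.0 × 10^5) grown on coverslips in DMEM with 10% FBS, 37 °C, 5% CO2, 24 h. Co-transfected 16 h with plasmids for HA-tagged Rev and Gag (pCRRE/ΔRev). Samples added in medium with 1% DMSO, 12 h at 37 °C. Cells fixed in 4% formaldehyde, methanol-treated, blocked with 10% FBS, then anti-HA and FITC anti-mouse IgG. Rev localization scored by fluorescence microscopy and image analysis.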

The nature of series [3]: Stability assessed as compound remaining up to 180 mins in presence of in fetal bovine serum. The conditions noted are these: cattle, 3 h. It is filed as ADME. Put shortly:
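Sample (0.2 mM ethanol stock) added to RPMI1640 containing 10% FBS, held at 37 °C for 0, 30, 60 or 180 min. Mixture extracted with EtOAc, residue taken up in acetonitrile. Remaining compound measured by reversed-phase HPLC (C18, acetonitrile–water gradient, UV 220 nm), in triplicate.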

For orientation: IC50 means the concentration at which inhibition is half-maximal. Regarding `C=C[C@H](OC(C)=O)c1ccc(OC(C)=O)c(Cl)c1`, in series [1], the MIC turned out to be 2.2 µM (≈ 0.591 µg/mL). Also, the IC50 in series [2] is 620 nM. For the compound `C=C[C@H](OC(=O)OCCC)c1ccc(OC(C)=O)cc1`, the MIC in series [1] was determined as 26 µM (≈ 7.24 µg/mL). Take `C=C[C@H](OC(=O)NC(C)(C)C)c1ccc(OC(=O)NC(C)(C)C)cc1`: the MIC in series [1] was above 50 µM. In series [3], the Stability result is “Stable”. For the compound `C=C[C@H](OC(=O)CCC)c1ccc(OC(C)=O)cc1`, the MIC in series [1] came to 19 µM (≈ 4.98 µg/mL). Consider `C=C[C@H](OC(=O)OCC)c1ccc(OC(=O)OCC)cc1`, for which the MIC in series [1] worked out at 25 µM (≈ 7.36 µg/mL). Moreover, the Stability result in series [3] is listed as “Stable”. The corresponding values for `C=C[C@H](OC(=O)OCCC)c1ccc(OC(=O)OCCC)cc1` are 10 µM (≈ 3.22 µg/mL) and “Stable”. Consider `C=C[C@H](OC(=O)OC)c1ccc(OC(=O)OC)cc1`, for which, in series [1], the MIC worked out at 25 µM (≈ 6.66 µg/mL). Also, the Stability result in series [3] is given as “Stable”. For `C=C[C@H](OC(=O)NC)c1ccc(OC(=O)NC)cc1`, the MIC in series [1] was above 50 µM. The Stability entry in series [3] is “Stable”. For `C=C[C@H](OC(=O)OC(C)C)c1ccc(OC(=O)OC(C)C)cc1`, in that order: above 50 µM and “Stable”.

For `C=C[C@H](OC(=O)NCC)c1ccc(OC(=O)NCC)cc1`, in series [1], the MIC was above 50 µM. The Stability entry in series [3] is listed as “Stable”. The corresponding values for `C=C[C@H](OC(=O)NCCC)c1ccc(OC(=O)NCCC)cc1` are above 50 µM and “Stable”. In the case of `C=C[C@H](OC(=O)C(C)C)c1ccc(OC(C)=O)cc1`, the MIC in series [1] was 19 µM (≈ 4.98 µg/mL). Consider `C=C[C@H](OC(C)=O)c1ccc(OC(C)=O)c(F)c1F`, for which the MIC in series [1] was found to be 1.4 µM (≈ 0.378 µg/mL). Also, the 50% inhibitory concentration (IC50) in series [2] came to 130 nM. With `C=C[C@H](OC(=O)OC(C)C)c1ccc(OC(C)=O)cc1`, the MIC in series [1] is above 50 µM.

Regarding `C=C[C@H](OC(C)=O)c1ccc(OC(C)=O)c(Br)c1`, the MIC in series [1] came out at 1.7 µM (≈ 0.532 µg/mL). Further, the IC50 in series [2] came out at 490 nM. For `C=C[C@H](OC(C)=O)c1ccc(OC(C)=O)c(F)c1`, in that order: 1.7 µM (≈ 0.429 µg/mL) and 480 nM.

Regarding `C=C[C@H](OC(=O)OC(C)(C)C)c1ccc(OC(=O)OC(C)(C)C)cc1`, the MIC in series [1] was above 50 µM. Also, in series [3], the Stability entry is “Stable”. As to `C=C[C@H](OC(C)=O)c1ccc(OC(C)=O)cc1` [1'-ACETOXYCHAVICOL ACETATE], the MIC in series [1] came out at 4.3 µM. In series [2], the IC50 is 980 nM. With `C=C[C@H](OC(=O)NC(C)C)c1ccc(OC(=O)NC(C)C)cc1`, in series [1], the MIC was above 50 µM. In addition, the Stability entry in series [3] was “Stable”.

Source of the values: ChEMBL document CHEMBL1156947, “Halogenated analogs of 1'-acetoxychavicol acetate, Rev-export inhibitor from Alpinia galanga, designed from mechanism of action” (Bioorg Med Chem Lett, 2010).
